The source made the active and inactive calls. No cut-off for these calls is given here.
Assays:
[1] = test system: Enterobacteria phage lambda; assay: Induction of lambda phage lytic activity in Escherichia coli W1709(lambda) assessed as ratio of plaques in treated culture to control at 0.05 ug/ml preincubated for 90 mins followed by heart infusion broth and glucose addition measured after 120 mins; type: functional
[2] = test system: Enterobacteria phage lambda; assay: Induction of lambda phage lytic activity in Escherichia coli W1709(lambda) assessed as ratio of plaques in treated culture to control at 0.8 ug/ml preincubated for 90 mins followed by heart infusion broth and glucose addition measured after 120 mins; type: functional
[3] = test system: Enterobacteria phage lambda; assay: Induction of lambda phage lytic activity in Escherichia coli W1709(lambda) assessed as ratio of plaques in treated culture to control at 0.0125 ug/ml preincubated for 90 mins followed by heart infusion broth and glucose addition measured after 120 mins; type: functional
[4] = test system: Enterobacteria phage lambda; assay: Induction of lambda phage lytic activity in Escherichia coli W1709(lambda) assessed as ratio of plaques in treated culture to control at 0.003 ug/ml preincubated for 90 mins followed by heart infusion broth and glucose addition measured after 120 mins; type: functional
[5] = test system: Escherichia coli; assay: Toxicity in Escherichia coli W1709(lambda) at 3.1 ug/ml; type: organism-based; settings: in vivo
[6] = test system: Enterobacteria phage lambda; assay: Induction of lambda phage lytic activity in Escherichia coli W1709(lambda) assessed as ratio of plaques in treated culture to control at 3.1 ug/ml preincubated for 90 mins followed by heart infusion broth and glucose addition measured after 120 mins; type: functional
[7] = test system: Enterobacteria phage lambda; assay: Induction of lambda phage lytic activity in Escherichia coli W1709(lambda) assessed as ratio of plaques in treated culture to control at 0.2 ug/ml preincubated for 90 mins followed by heart infusion broth and glucose addition measured after 120 mins; type: functional
[8] = test system: Escherichia coli; assay: Toxicity in Escherichia coli W1709(lambda) at 0.0125 ug/ml; type: organism-based; settings: in vivo
[9] = test system: Mus musculus; assay: Toxicity in CDF1 mouse allografted with mouse P388 cells assessed as change in weight at 0.8 mg/kg/day administered qd on day 1 and 5 (reference value: 3.4 g); type: organism-based; settings: in vivo
Summary of the method: (§1)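 Male CDF1 mice were implanted intraperitoneally with 10^6 P388 ascites cells. Treatment was given once daily on days 1 and 5 only. Groups were six mice each. Median survival time was taken for each group.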

[10] = test system: Escherichia coli; assay: Toxicity in Escherichia coli W1709(lambda) at 0.05 ug/ml; type: organism-based; settings: in vivo
[11] = test system: Mus musculus; assay: Toxicity in CDF1 mouse allografted with mouse P388 cells assessed as change in weight at 0.4 mg/kg/day administered qd on day 1 and 5 (reference value: 3.4 g); type: organism-based; settings: in vivo; summary of the method: as §1
[12] = test system: P388; assay: Antitumor activity against mouse P388 cells allografted in CDF1 mouse assessed as mouse survival at 0.2 mg/kg/day administered qd on day 1 and 5 measured on day 5; type: functional, organism-based; summary of the method: as §1
[13] = test system: Mus musculus; assay: Toxicity in CDF1 mouse allografted with mouse P388 cells assessed as change in weight at 0.1 mg/kg/day administered qd on day 1 and 5 (reference value: 3.4 g); type: organism-based; settings: in vivo; summary of the method: as §1
[14] = test system: P388; assay: Antitumor activity against mouse P388 cells allografted in CDF1 mouse assessed as mouse survival at 0.4 mg/kg/day administered qd on day 1 and 5 measured on day 30; type: functional, organism-based; summary of the method: as §1
[15] = test system: P388; assay: Antitumor activity against mouse P388 cells allografted in CDF1 mouse assessed as effect on median survival time at 0.2 mg/kg/day administered qd on day 1 and 5 relative to control; type: functional; summary of the method: as §1
[16] = test system: Mus musculus; assay: Toxicity in CDF1 mouse allografted with mouse P388 cells assessed as change in weight at 1.6 mg/kg/day administered qd on day 1 and 5 (reference value: 3.4 g); type: organism-based; settings: in vivo; summary of the method: as §1
[17] = test system: P388; assay: Antitumor activity against mouse P388 cells allografted in CDF1 mouse assessed as mouse survival at 0.2 mg/kg/day administered qd on day 1 and 5 measured on day 30; type: functional, organism-based; summary of the method: as §1
[18] = test system: P388; assay: Antitumor activity against mouse P388 cells allografted in CDF1 mouse assessed as effect on median survival time at 0.8 mg/kg/day administered qd on day 1 and 5 relative to control; type: functional; summary of the method: as §1
[19] = test system: Mus musculus; assay: Toxicity in CDF1 mouse allografted with mouse P388 cells assessed as change in weight at 0.2 mg/kg/day administered qd on day 1 and 5 (reference value: 3.4 g); type: organism-based; settings: in vivo; summary of the method: as §1
[20] = test system: Mus musculus; assay: Toxicity in CDF1 mouse allografted with mouse P388 cells assessed as change in weight at 3.2 mg/kg/day administered qd on day 1 and 5 (reference value: 3.4 g); type: organism-based; settings: in vivo; summary of the method: as §1
[21] = test system: P388; assay: Antitumor activity against mouse P388 cells allografted in CDF1 mouse assessed as mouse survival at 3.2 mg/kg/day administered qd on day 1 and 5 measured on day 30; type: functional, organism-based; summary of the method: as §1
[22] = test system: P388; assay: Antitumor activity against mouse P388 cells allografted in CDF1 mouse assessed as mouse survival at 0.1 mg/kg/day administered qd on day 1 and 5 measured on day 30; type: functional, organism-based; summary of the method: as §1
[23] = test system: P388; assay: Antitumor activity against mouse P388 cells allografted in CDF1 mouse assessed as effect on median survival time at 3.2 mg/kg/day administered qd on day 1 and 5 relative to control; type: functional; summary of the method: as §1
[24] = test system: P388; assay: Antitumor activity against mouse P388 cells allografted in CDF1 mouse assessed as mouse survival at 0.4 mg/kg/day administered qd on day 1 and 5 measured on day 5; type: functional, organism-based; summary of the method: as §1
[25] = test system: P388; assay: Antitumor activity against mouse P388 cells allografted in CDF1 mouse assessed as mouse survival at 1.6 mg/kg/day administered qd on day 1 and 5 measured on day 5; type: functional, organism-based; summary of the method: as §1
[26] = test system: P388; assay: Antitumor activity against mouse P388 cells allografted in CDF1 mouse assessed as effect on median survival time at 1.6 mg/kg/day administered qd on day 1 and 5 relative to control; type: functional; summary of the method: as §1
[27] = test system: P388; assay: Antitumor activity against mouse P388 cells allografted in CDF1 mouse assessed as mouse survival at 0.8 mg/kg/day administered qd on day 1 and 5 measured on day 5; type: functional, organism-based; summary of the method: as §1
[28] = test system: P388; assay: Antitumor activity against mouse P388 cells allografted in CDF1 mouse assessed as mouse survival at 3.2 mg/kg/day administered qd on day 1 and 5 measured on day 5; type: functional, organism-based; summary of the method: as §1
[29] = test system: P388; assay: Antitumor activity against mouse P388 cells allografted in CDF1 mouse assessed as mouse survival at 1.6 mg/kg/day administered qd on day 1 and 5 measured on day 30; type: functional, organism-based; summary of the method: as §1
[30] = test system: P388; assay: Antitumor activity against mouse P388 cells allografted in CDF1 mouse assessed as mouse survival at 0.1 mg/kg/day administered qd on day 1 and 5 measured on day 5; type: functional, organism-based; summary of the method: as §1
[31] = test system: P388; assay: Antitumor activity against mouse P388 cells allografted in CDF1 mouse assessed as effect on median survival time at 0.4 mg/kg/day administered qd on day 1 and 5 relative to control; type: functional; summary of the method: as §1
[32] = test system: P388; assay: Antitumor activity against mouse P388 cells allografted in CDF1 mouse assessed as effect on median survival time at 0.1 mg/kg/day administered qd on day 1 and 5 relative to control; type: functional; summary of the method: as §1
[33] = test system: P388; assay: Antitumor activity against mouse P388 cells allografted in CDF1 mouse assessed as mouse survival at 0.8 mg/kg/day administered qd on day 1 and 5 measured on day 30; type: functional, organism-based; summary of the method: as §1
[34] = test system: Escherichia coli; assay: Toxicity in Escherichia coli W1709(lambda) at 0.2 ug/ml; type: organism-based; settings: in vivo
Summary of the method: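 Screened for induction of lytic activity by lambda-bacteriophage lysogenic in Escherichia coli, at 3.1, 0.8, 0.2, 0.05, 0.0125 and 0.003 ug/mL. The read-out was the ratio of plaques induced by the test compound to plaques in an untreated control. Wells where the compound was toxic to the culture were scored "T" instead of a ratio.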

[35] = test system: Escherichia coli; assay: Toxicity in Escherichia coli W1709(lambda) at 0.8 ug/ml; type: organism-based; settings: in vivo
[36] = test system: P388; assay: Antitumor activity against mouse P388 cells allografted in CDF1 mouse assessed as effect on median survival time at 6.4 mg/kg/day administered qd on day 1 and 5 relative to control; type: functional; summary of the method: as §1
[37] = test system: P388; assay: Antitumor activity against mouse P388 cells allografted in CDF1 mouse assessed as mouse survival at 6.4 mg/kg/day administered qd on day 1 and 5 measured on day 5; type: functional, organism-based; summary of the method: as §1
[38] = test system: P388; assay: Antitumor activity against mouse P388 cells allografted in CDF1 mouse assessed as mouse survival at 6.4 mg/kg/day administered qd on day 1 and 5 measured on day 30; type: functional, organism-based; summary of the method: as §1
[39] = test system: Mus musculus; assay: Toxicity in CDF1 mouse allografted with mouse P388 cells assessed as change in weight at 6.4 mg/kg/day administered qd on day 1 and 5 (reference value: 3.4 g); type: organism-based; settings: in vivo; summary of the method: as §1

COC1=C(C)C(=O)c2c(c(COC(N)=O)c3n2C[C@H]2[C@@H]3N2C)C1=O (some centres not stated)
T/C [1]: 3.4
T/C [2]: 38.8
T/C [3]: 3
T/C [4]: 0.8
Activity [5]: Toxic
T/C [6]: 35.4

COC1=C(C)C(=O)c2c(c(COC(N)=O)c3n2CCC3O)C1=O (racemic)
T/C [2]: 2.9
T/C [6]: 6.9

CN[C@@H]1Cn2c3c(c(COC(N)=O)c2[C@@H]1O)C(=O)C(OC)=C(C)C3=O (relative stereo)
T/C [2]: 4.4
T/C [7]: 2
Activity [5]: Toxic
T/C [6]: 22.4

CN[C@@H]1Cn2c3c(c(COC(N)=O)c2[C@H]1O)C(=O)C(OC)=C(C)C3=O (relative stereo)
T/C [2]: 2.4
T/C [6]: 7

COC1=C(C)C(=O)C2=C(C1=O)[C@@H](COC(N)=O)[C@@]1(OC)[C@H]3N[C@H]3CN21 [MITOMYCIN A]
Activity [8]: Toxic
Activity [9]: -2.6 g
Activity [10]: Toxic
Activity [11]: -0.4 g
Activity [12]: Active
T/C [3]: 31.1
Activity [13]: 0.3 g
Activity [14]: inactive
T/C [15]: 130%
Activity [16]: -3.1 g
T/C [4]: 7.4
Activity [17]: inactive
T/C [18]: 155%
Activity [19]: 0.1 g
Activity [20]: -2.1 g
Activity [21]: inactive
Activity [22]: inactive
T/C [23]: 180%
Activity [24]: Active
Activity [25]: Active
T/C [26]: 165%
Activity [27]: Active
Activity [28]: Active
Activity [29]: inactive
Activity [30]: Active
T/C [31]: 140%
T/C [32]: 120%
Activity [33]: inactive

CO[C@@]12[C@H](COC(N)=O)C3=C(C(=O)C(C)=C(N)C3=O)N1C[C@@H]1N[C@@H]12 [MITOMYCIN]
Activity [9]: -0.8 g
T/C [1]: 17.6
Activity [10]: Toxic
Activity [11]: 0 g
Activity [12]: Active
T/C [3]: 6.6
Activity [13]: 0 g
Activity [14]: inactive
T/C [15]: 125%
Activity [16]: 0.1 g
T/C [4]: 2.7
Activity [17]: inactive
Activity [34]: Toxic
T/C [18]: 175%
Activity [19]: 0.3 g
Activity [20]: -2.3 g
Activity [22]: inactive
T/C [23]: 270%
Activity [24]: Active
Activity [25]: Active
T/C [26]: 175%
Activity [27]: Active
Activity [28]: Active
Activity [29]: inactive
Activity [30]: Active
T/C [31]: 130%
T/C [32]: 120%

COC1=C(C)C(=O)C2=C(C1=O)[C@@H](COC(N)=O)[C@@]1(OC)[C@@H]3[C@H](CN21)N3C (some centres not stated) [N-METHYL-MITOMYCIN A]
Activity [9]: -0.3 g
T/C [1]: 8.2
Activity [35]: Toxic
Activity [11]: 0.9 g
Activity [12]: Active
T/C [3]: 3.7
Activity [14]: inactive
T/C [15]: 115%
Activity [16]: -1.6 g
T/C [4]: 1.8
Activity [17]: inactive
T/C [36]: 165%
T/C [18]: 145%
T/C [7]: 21.2
Activity [19]: 0.3 g
Activity [20]: -3.1 g
Activity [37]: Active
T/C [23]: 180%
Activity [24]: Active
Activity [25]: Active
T/C [26]: 145%
Activity [38]: inactive
Activity [27]: Active
Activity [28]: Active
Activity [29]: inactive
T/C [31]: 130%
Activity [39]: -2.4 g
Activity [33]: inactive
